IDH1 mut inh – inhibitors of IDH1 R132H reductase, primary screen, biochemical, plate reader, single point. Isocitrate dehydrogenase [NADP] cytoplasmic (Homo sapiens), O75874. diaphorase/resazurin fluorescence, 60 min. inhibition, % at 10 µM. hit rate 0.18% among 70,000. AID 624101, 2012; in the data active = inhibition above about 34%; inconclusive = no clear call, values can overlap the other calls; inactive = below about 11%
Pf Dd2 inh – P. falciparum Dd2 growth inhibitors, primary screen, SYBR Green fluorescence, single dose replicates; 72 h; active compounds read low; hit rate 2.3% among 94,000; activity change, % at 10 µM; in the data active = activity change below about -80%; inconclusive = no clear call, values can overlap the other calls
GASC1 inh – inhibitors of GASC-1 (KDM4C) histone demethylase, primary screen, biochemical, single concentration HTS; hit rate 0.15% among 96,000; inhibition, % at 12.5 µM; AID 720574, 2013; GST-KDM4C 2-372, H3K9me3 peptide, LANCE TR-FRET;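 active = mean replicate inhibition above about 25%, with at least 55% of replicates also reaching it, limit read from the data, passing the limit was not always enough; inconclusive = only one of those two conditions met; inactive = neither condition met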
Target sequence (Q9H3R0 2-372 limits assumed): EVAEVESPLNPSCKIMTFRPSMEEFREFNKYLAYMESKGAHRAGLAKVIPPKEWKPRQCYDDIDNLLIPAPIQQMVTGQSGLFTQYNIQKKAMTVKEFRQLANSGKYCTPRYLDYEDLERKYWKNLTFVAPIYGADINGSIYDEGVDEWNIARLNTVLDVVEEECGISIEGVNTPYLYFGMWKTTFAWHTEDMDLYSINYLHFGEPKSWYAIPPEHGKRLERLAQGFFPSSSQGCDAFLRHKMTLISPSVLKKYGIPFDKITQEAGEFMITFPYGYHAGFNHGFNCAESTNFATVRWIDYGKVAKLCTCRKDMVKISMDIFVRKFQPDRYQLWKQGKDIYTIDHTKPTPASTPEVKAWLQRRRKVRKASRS
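Material: N-terminal GST-fused human GASC-1 (KDM4C) fragment, residues 2-372. Input: 10 nM enzyme. Incubation: enzyme reaction 30 min, then detection 60 min, both room temperature. Doses: one test concentration per compound. Read-out basis: inhibition from TR-FRET ratio decrease. Detection: LANCE TR-FRET, excitation 340 nm, emissions 618 and 671 nm.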
T cruzi growth-1 – T. cruzi intracellular proliferation inhibitors, primary screen, cell-based, beta-gal Tulahuen parasites, NIH3T3 host, luminescence | T. cruzi beta-gal in NIH3T3, GalScreen luminescence, 90 h | AID 624255, 2012 | inhibition, % at 8.34 µM | hit rate 5.9% among 77,000;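 active = mean inhibition above about 93%, with at least 55% of replicates each passing it, limit read from the data, passing the limit was not always enough; inconclusive = only one of those two conditions holds; inactive = neither condition holds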
T cruzi growth-2 – T. cruzi intracellular proliferation inhibitors, confirmation, cell-based, NIH3T3 host, beta-gal parasite, luminescence, cherry-pick | shares compounds with T cruzi growth-1 | T. cruzi beta-gal in NIH3T3, GalScreen luminescence, 90 h | inhibition, % at 8.35 µM | hit rate 72% among 5,600 | AID 651739, 2012;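 active = mean replicate inhibition above about 95% and at least 55% of replicates individually reaching it, limit read from the data; inconclusive = only one of the two criteria is met; inactive = neither criterion is met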
T cruzi growth-3 – inhibitors of intracellular T. cruzi replication, confirmation, NIH3T3 host cells, beta-gal parasites, cherry-pick, set 2; shares compounds with T cruzi growth-1; T. cruzi beta-gal in NIH3T3, GalScreen luminescence, 90 h; hit rate 21% among 5,600; AID 651740, 2012; inhibition, % at 2.09 µM;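 active = mean inhibition above about 95%, with at least 55% of replicates also reaching it, limit read from the data; inconclusive = meets just one of the two conditions; inactive = meets neither condition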
NIH3T3 tox – cytotoxicity in mouse NIH/3T3 fibroblasts, confirmation, cytotoxicity control for T. cruzi proliferation inhibitor project, cell-based, cherry-pick, single point; shares compounds with T cruzi growth-1; NIH/3T3 viability, CellTiter-Glo ATP luminescence, 90 h; cytotoxicity (signal decrease), % at 8.35 µM; hit rate 14% among 5,600; AID 651742, 2012;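 active = mean signal decrease across replicates above about 35% based on untreated-well scatter, with enough replicates individually passing, limit read from the data; inconclusive = no rule stated though some were filed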
3T3 cytotox 2 – NIH/3T3 fibroblast cytotoxicity, confirmation, cytotoxicity control, cell-based, cherry-pick, single point, set 2. shares compounds with T cruzi growth-1. NIH/3T3 viability, CellTiter-Glo ATP luminescence, 90 h. inhibition, % at 24.9 µM. hit rate 56% among 5,600. AID 651744, 2012;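 active = mean loss of cell viability signal at or above a set limit, and enough replicates individually reaching it; inconclusive = meets only the mean limit or only the replicate share; inactive = meets neither condition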
Large screens that a line does not name were inactive (follow-up assays come after a bar, where shown). Hits are enriched below; roughly 5.8% of the tested compounds scored in any of these assays.

CO[C@H]1CN(C)C(=O)c2ccc(NS(=O)(=O)c3cccc(F)c3)cc2OC[C@@H](C)N(Cc2cc(F)ccc2F)C[C@H]1C	none (no result: T cruzi growth-1)
C[C@H]1CN([C@@H](C)CO)C(=O)CCCn2cc(nn2)CO[C@H]1CN(C)C(=O)c1ccc(N2CCN(C)CC2)cc1	T cruzi growth-1 inconclusive | T cruzi growth-2 inactive | T cruzi growth-3 inactive | NIH3T3 tox inactive | 3T3 cytotox 2 inactive
C[C@H]1CN([C@@H](C)CO)C(=O)c2cccc(NS(C)(=O)=O)c2O[C@@H]1CN(C)S(=O)(=O)c1cccs1	T cruzi growth-1 inconclusive | T cruzi growth-2 inactive | T cruzi growth-3 inactive | NIH3T3 tox inactive | 3T3 cytotox 2 48.1
COc1ccc(S(=O)(=O)Nc2ccc3c(c2)CC(=O)N([C@H](C)CO)C[C@H](C)[C@H](CN(C)S(=O)(=O)c2ccc(Cl)cc2)O3)cc1	none
COc1ccccc1NC(=O)N1CCCCN2[C@H](CO)[C@H](c3ccc(-c4cccc(C)c4)cc3)[C@@H]2C1	T cruzi growth-1 inconclusive (no result: IDH1 mut inh) | T cruzi growth-2 107 | T cruzi growth-3 103 | NIH3T3 tox inactive | 3T3 cytotox 2 inconclusive
CN(C)C(=O)c1ccc(-c2ccc([C@H]3[C@@H](CO)N4CCCCN(C(=O)C5CCC5)C[C@H]34)cc2)cc1	T cruzi growth-1 113 (no result: IDH1 mut inh, GASC1 inh) | T cruzi growth-2 97 | T cruzi growth-3 inconclusive | NIH3T3 tox inactive | 3T3 cytotox 2 inactive
C[C@H]1CN([C@@H](C)CO)C(=O)c2cccc(NC(=O)c3nc4ccccc4s3)c2O[C@H]1CN(C)Cc1ccccc1	none (no result: IDH1 mut inh)
COc1ccc(CN(C)C[C@H]2OCCCC[C@H](C)Oc3ccc(NS(=O)(=O)c4ccc(Cl)cc4)cc3C(=O)N([C@@H](C)CO)C[C@@H]2C)cc1	T cruzi growth-1 inconclusive | T cruzi growth-2 101 | T cruzi growth-3 inactive | NIH3T3 tox inactive | 3T3 cytotox 2 104
C[C@H](CO)N1C[C@H](C)[C@H](CN(C)C(=O)Cc2ccccn2)Oc2cc(C#Cc3ccccc3)ccc2S1(=O)=O	Pf Dd2 inh -85.1, T cruzi growth-1 103.8 | T cruzi growth-2 101.3 | T cruzi growth-3 inactive | NIH3T3 tox inactive | 3T3 cytotox 2 inactive
Cc1cccc(-c2ccc([C@H]3[C@@H](CO)N4CCCCN(C(=O)NC(C)C)C[C@H]34)cc2)c1	T cruzi growth-1 109 (no result: IDH1 mut inh) | T cruzi growth-2 108 | T cruzi growth-3 inactive | NIH3T3 tox inactive | 3T3 cytotox 2 105
C[C@@H]1CN([C@H](C)CO)C(=O)CCCn2cc(nn2)CO[C@H]1CN(C)C(=O)c1ccc2ccn(C)c2c1	T cruzi growth-1 inconclusive | T cruzi growth-2 inactive | T cruzi growth-3 inactive | NIH3T3 tox inactive | 3T3 cytotox 2 inactive
CN(C)C(=O)c1ccc(-c2ccc([C@@H]3[C@@H](CO)N4CCCCN(C(=O)C5CCC5)C[C@@H]34)cc2)cc1	none (no result: IDH1 mut inh, GASC1 inh)
COc1ccc2c3c([nH]c2c1)[C@H](CO)N(C(=O)C1CCC1)CC31CN(Cc2cccc(F)c2)C1	none (no result: IDH1 mut inh, T cruzi growth-1)
C[C@H](CO)N1C[C@H](C)[C@H](CN(C)C(=O)Nc2ccc(F)cc2)Oc2ncc(C#Cc3ccccc3)cc2C1=O	T cruzi growth-1 110 (no result: IDH1 mut inh) | T cruzi growth-2 inactive | T cruzi growth-3 inactive | NIH3T3 tox 57 | 3T3 cytotox 2 103
O=C(C[C@H]1CC[C@H]2[C@@H](COC[C@H](O)CN2Cc2cc(F)ccc2F)O1)N[C@H]1CCN(Cc2ccccc2)C1	T cruzi growth-1 124 (no result: IDH1 mut inh) | T cruzi growth-2 106 | T cruzi growth-3 inactive | NIH3T3 tox inactive | 3T3 cytotox 2 inactive
C[C@@H]1CCCCO[C@H](CN(C)Cc2ccc3c(c2)OCO3)[C@H](C)CN([C@H](C)CO)C(=O)c2cc(NC(=O)NC3CCCCC3)ccc2O1	T cruzi growth-1 107.1 (no result: IDH1 mut inh, Pf Dd2 inh) | T cruzi growth-2 108.5 | T cruzi growth-3 inactive | NIH3T3 tox inactive | 3T3 cytotox 2 104.4

Screening results from PubChem BioAssay.
